# Only some compounds are listed: those with a hit (about 2.1% of all), similar ones and a draw of the others.
# GRK2 aptamer HTS = human GRK2 inhibition via aptamer displacement; bead flow cytometry, FAM-aptamer displacement from GRK2; P25098; inhibition of aptamer binding, % at 10 µM; 0.59% of 330,000 active; AID 488847;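 active = inhibition of aptamer binding above 40%, roughly 3 SD of noise, on plates passing a quality check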;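 note: median bead fluorescence of bound FAM aptamer so fluorescent compounds give negative values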
# Target sequence (P25098 whole entry, looked up): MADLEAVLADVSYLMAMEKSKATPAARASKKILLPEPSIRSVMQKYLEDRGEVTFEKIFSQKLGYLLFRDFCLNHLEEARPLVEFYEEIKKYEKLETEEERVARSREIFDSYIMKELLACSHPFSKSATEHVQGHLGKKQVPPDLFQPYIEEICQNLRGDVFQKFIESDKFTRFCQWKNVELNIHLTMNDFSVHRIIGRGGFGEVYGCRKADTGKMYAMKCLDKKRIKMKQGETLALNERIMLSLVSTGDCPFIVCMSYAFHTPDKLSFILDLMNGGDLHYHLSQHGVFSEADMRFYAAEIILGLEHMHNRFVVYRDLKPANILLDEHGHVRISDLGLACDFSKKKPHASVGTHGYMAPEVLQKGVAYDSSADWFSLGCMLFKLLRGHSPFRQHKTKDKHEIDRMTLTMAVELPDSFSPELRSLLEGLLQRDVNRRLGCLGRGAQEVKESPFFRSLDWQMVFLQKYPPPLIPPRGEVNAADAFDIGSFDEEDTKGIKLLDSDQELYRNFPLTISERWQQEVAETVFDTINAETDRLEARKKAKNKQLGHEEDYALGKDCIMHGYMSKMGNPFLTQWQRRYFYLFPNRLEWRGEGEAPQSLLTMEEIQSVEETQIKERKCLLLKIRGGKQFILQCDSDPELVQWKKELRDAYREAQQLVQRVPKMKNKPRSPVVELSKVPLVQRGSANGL
# SUMO1-SIM PPI = modulators of human SUMO1-mediated protein-protein interactions; P63165; SUMO1 binding to a labelled peptide, TR-FRET, 1 h; inhibition, % at 20 µM; 0.33% of 360,000 active; AID 602429; in the data active = inhibition above about 37%
# STEP inh = inhibitors of human striatal-enriched phosphatase STEP | 0.25% of 360,000 active | P54829 | recombinant STEP, OMFP fluorogenic substrate, fluorescence | AID 588621 | inhibition, % at 20 µM;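 active = inhibition at 20 µM, scaled per plate between control wells, above about 37%, limit read from the data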;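 note: 0% = DMSO with enzyme and substrate and 100% = substrate only without enzyme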
#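 Assay system: isolated STEP enzyme. Buffer or medium: pH 6.0 Bis-Tris with DTT and Tween 20. Also added: fluorogenic phosphatase substrate OMFP at 25 µM final. Dosing: 20 µM, 1% DMSO. Timing: 20 min reaction, room temperature, in the dark. Measured by: fluorescence intensity, excitation 480 nm, emission 540 nm. Evaluation: normalized % inhibition.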
# LMPTP block = blocks human LMPTP phosphatase | P24666 | recombinant LMPTP-A, OMFP fluorogenic substrate, fluorescence intensity | inhibition, % at 20 µM | 0.22% of 360,000 active;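 active = compounds that cut the enzyme signal by at least half of the control window in the single-dose screen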;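 note: plate controls were DMSO wells with enzyme plus substrate for no effect and substrate without enzyme for full effect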
#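 Material: LMPTP-A; amount: 0.625 nM enzyme; doses: single 20 µM dose; times: reaction 50 min, room temperature, dark; technique: fluorescence intensity of OMFP turnover product; benchmarks: no-enzyme and uninhibited controls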
# DNMT1 block = inhibitors of human DNMT1; DNMT1 molecular beacon, Hinp1I cleavage, fluorescence; P26358; inhibition (reported as % activation of signal), % at 10 µM; 0.83% of 360,000 active; in the data active = inhibition above about 50%
# Scp1 inh = inhibitors of human Scp-1 phosphatase. Q9GZU7. Recombinant Scp1, phosphopeptide, malachite green phosphate absorbance. inhibition, % at 20 µM. 0.88% of 340,000 active;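 active = inhibition above about 50% at 20 µM, limit read from the data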;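 note: plate controls were DMSO wells with enzyme for no effect and wells lacking enzyme for full effect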
#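 Material – SCP-1 phosphatase catalytic domain, residues 76-261 · Buffer or medium – Acidic Tris acetate buffer with magnesium and detergent · Also added – Phospho 17-mer peptide substrate · Compound – single 20 µM dose, 1% DMSO · Times – 45 min room-temperature reaction, 5 min colour, 30 min stabiliser · Technique – Phosphate-binding colour reagent, absorbance read at 630 nm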
# Scp-1 conf = Scp-1 (human) inhibition, single-dose confirmed; inhibition, % at 20 µM; recombinant SCP-1 catalytic domain, phosphate release, malachite green absorbance; shares compounds with Scp1 inh; 61% of 2,500 active; AID 540281;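 note: plate controls were DMSO with enzyme for no effect and buffer wells lacking enzyme for full effect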
# MG interference = counter-screen for Scp-1 inhibitors: colorimetric interference; shares compounds with Scp1 inh; Colorimetric interference counterscreen, malachite green absorbance 630 nm; apparent inhibition (interference), % at 20 µM; 2,500 tested, under 10 active; AID 540313;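 note: compounds added after enzyme reaction finished so only phosphate colour detection is probed; plate controls were DMSO wells with completed Scp-1 reaction for no effect and substrate wells lacking enzyme for full effect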
# Scp1 DSF = Scp-1 (human) binding by thermal shift | shares compounds with Scp1 inh | Recombinant SCP1, Sypro Orange thermal shift Tm | thermal shift relative to vanadate control, % at 40 µM | 25% of 1,500 active | AID 540329;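 active = substances whose mean melting-temperature shift, as a percentage of the reference inhibitor's shift, reaches about 5.3%, limit read from the data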;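 note: 0% = Tm of DMSO wells and 100% = Tm with sodium orthovanadate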
# The depositor's hits bear a star; · = not tested or not shown; ! = not active in a repeat.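 Rule for the calls, unless noted: active = inhibition of at least 30% at 20 µM; inactive = the rest.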
SMILES,GRK2 aptamer HTS,SUMO1-SIM PPI,STEP inh,LMPTP block,DNMT1 block,Scp1 inh,Scp-1 conf,MG interference,others
Cc1nc(Nc2ccc(Cl)c(Cl)c2)sc1C(/C=C/c1ccc2c(c1)OCO2)=NNc1ccc([N+](=O)[O-])cc1[N+](=O)[O-],·,-18,7,3,-9,10,·,·,
CSc1nc2nccc(-c3ccc(Cl)cc3)n2n1,0,1,5,25,10,84*,71*,-14,Scp1 DSF=-22
O=C1NC[C@H](CCCCN2CCN(CCc3ccc(O)cc3)C(=O)C2=O)N(CCC2CCCCC2)C1=O,·,4,·,-1,·,·,·,·,
COCCNC(=O)C1(C)CCN(C(=O)c2ccc(SC(F)(F)F)cc2)C1 (stereo not given),·,-2,1,-1,-2,·,·,·,
CCOC(=O)C1CCN(C2CC(=O)N(c3ccc(OCC)cc3)C2=O)CC1 (stereo not given),0,-2,0,-2,0,52*,15,0,
CC(NC(=O)c1cccc(S(=O)(=O)N2CCCCCC2)c1)c1ccccc1 (stereo not given),3,0,-2,-1,-4,-10,·,·,
COc1cccc(NC(=S)NCc2ccc3c(c2)cc(C)n3C)c1,·,-1,-3,5,19,-11,·,·,
O=c1[nH][nH]c(=O)c2cc([N+](=O)[O-])ccc12,2,-30,-4,0,-2,50*!,-12,-12,
O=C(/C=C/c1ccco1)NC(=S)Nc1cccc(-c2nc3ccccc3s2)c1,0,23,-1,5,32,-14,·,·,
Cn1c(NCc2cccnc2)nc2cc(-c3cccc(C(=O)NCCO)c3)sc2c1=O,·,-20,-2,1,3,·,·,·,
CCOc1cc(/C=N/N=C2/NC(=O)C(CC(=O)O)S2)ccc1OCc1ccc(Cl)cc1 (stereo not given),2,0,6,1,-1,75*,69*,-11,Scp1 DSF=-14
Cc1ccsc1-c1cc2nc(Nc3ccc(F)cc3)n(C)c(=O)c2s1,·,-4,-2,3,-7,·,·,·,
CCOC(=O)Cn1c2[n+](c3ccccc31)CC(O)CS2 (stereo not given),0,3,-2,-2,2,102*,91*,-9,Scp1 DSF=-19
Nc1nc(N)c2cc([N+](=O)[O-])ccc2n1,·,-24,-1,30,-5,3,·,·,
O=C(COC(=O)c1ccc(S(=O)(=O)N2CCCCC2)cc1)NCc1ccco1,2,3,3,-1,14,54*,73*,-6,Scp1 DSF=3
O=C(CSc1nc(-c2ccccc2)nc2ccc(F)cc12)Nc1ccc(C(=O)O)cc1,2,-7,11,62*,0,61*,53*,-19,Scp1 DSF=-1
CC(=O)c1ccccc1C(=O)N1CCCC(N2CCN(Cc3ccc4c(c3)OCO4)CC2)C1 (stereo not given),0,-3,-1,2,4,65*,-10,-13,
CCS(=O)(=O)C1=NN2C(=N)/C(=C\c3ccc(OCCOc4cccc(OC)c4)c(OC)c3)C(=O)N=C2S1,0,7,-1,4,0,67*,65*,-16,Scp1 DSF=11*
Nc1ccc(-c2ccc(N)c(C(=O)O)c2)cc1C(=O)O,11,8,1,1,19,55*,-5,-16,
CCN(CCNC(=O)C1CC(=O)N(CCc2ccccc2)C1)c1ccccc1 (stereo not given),1,0,-1,-1,-1,-2,0,-10,
COc1cc(C(=S)N2CCCC2)ccc1O,0,14,0,-1,-2,-6,·,·,
COc1cc(/C=C2\C(=N)N3N=C(S(C)(=O)=O)SC3=NC2=O)ccc1OCCOc1ccc(C)cc1,0,6,9,7,-5,67*,36*,-16,Scp1 DSF=9.7*
O=C(O)CCSc1nnc(SCC(=O)NC2CCS(=O)(=O)C2)s1 (stereo not given),3,3,-3,0,4,101*,-11,-19,
O=C(c1cccnc1)N1CCC(Oc2ccc(C(=O)N3CCCCO3)cc2)CC1,7,17,2,0,0,69*,-11,-4,
COc1ccc(/C=C2/SC(=S)N(Cc3ccccc3)C2=O)cc1O,12,-6,-2,3,-7,-10,·,·,
SMILES,GRK2 aptamer HTS,SUMO1-SIM PPI,STEP inh,LMPTP block,DNMT1 block,Scp1 inh,Scp-1 conf,MG interference,others
COC(=O)c1cc(O)cc(OC)c1C(=O)c1c(O)cc(C)cc1O,4,8,-2,1,-2,58*,31*,-18,Scp1 DSF=1
CCCCNc1nc2c(c(=O)[nH]c(=O)n2C)n1CCCc1ccccc1,·,1,2,-1,0,·,·,·,
COCCOC(=O)c1cc(C(=O)c2cc(Cl)ccc2O)coc1=N,2,1,0,-1,-3,55*,-11,-16,
CCc1ccc(C(C)NC(=O)Cn2cnc3c(=O)n(C)c(=O)n(C)c32)cc1 (stereo not given),0,0,-1,0,-1,-2,-1,-2,
Cc1cccc(N=C2NC(=O)/C(=C/c3cccn3C)S2)c1C,0,-13,-2,2,-4,-7,·,·,
COc1ccc(CNC(=O)c2ccc(N3CCC4(CC3)CC(c3ccc(Cl)cc3)=NO4)c(NC(=O)Cc3ccc(F)cc3)c2)cc1,0,-5,0,1,-3,-5,·,·,
COc1ccc(S(=O)(=O)NCCN2CCNC2=O)cc1OC,0,-5,-2,1,5,-7,1,-3,
Cc1ccc2nc3n(c(=O)c2c1)-c1ccc(Cl)cc1C(=O)NC3CC(C)C (stereo not given),0,·,·,·,·,·,·,·,
CCCCNC(=O)c1ccc2nc(CC)c(N(CC)CCOC)n2c1,·,-1,-1,-1,-10,·,·,·,
CC1(Oc2ccc(CC#N)cc2)CCN(Cc2ccc(-n3ccnc3)cc2)C1 (stereo not given),·,-1,-1,7,2,·,·,·,
Cn1c(SCC(=O)NCc2ccco2)nnc1-c1ccc(S(=O)(=O)N2CCOCC2)cc1,7,5,2,0,13,65*,49*,-17,Scp1 DSF=-4
Cc1cc(Nc2ccccc2)n(-c2ccc(Br)cc2)n1,0,1,-5,3,-8,54*,-16,-12,
O=C(O)c1cccc2c1C(=O)N(c1ccc3c(c1)Cc1ccccc1-3)C2=O,·,-21,4,-1,2,64*,60*,-17,Scp1 DSF=-14
CCCN(C(=O)c1cc2c(s1)CCC2)c1c(N)n(Cc2ccccc2)c(=O)[nH]c1=O,0,6,-1,12,53*,53*,46*,-17,Scp1 DSF=-3
O=C(NCCc1ccccc1)C1CC(=O)N(c2ccc3c(c2)OCCO3)C1 (stereo not given),4,3,1,-1,0,-1,-17,-12,
O=C(Nc1nccs1)c1cc(-c2ccccc2)nc2ccccc12,0,-4,-2,3,-1,-5,·,·,
